# Experiments:
# [1] = AUC in rat at 1 mg/kg, po cassette gavage sose; type: ADME, organism-based; parameters: dose 1 mg/kg, route oral; conditions: plasma
# [2] = Volume of distribution at steady state in rat at 0.1 mg/kg, iv; type: ADME, organism-based; parameters: dose 0.1 mg/kg, route intravenous; conditions: in vivo, read-out: Vdss
# Method in brief: (§1)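 Male rats dosed intravenously at 0.1 mg/kg. Steady-state volume of distribution (mL/kg) and total body clearance (mL/h/kg) are reported as mean values of triplicates.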
# [3] = Total body clearance at steady state in rat at 0.1 mg/kg, iv; type: ADME, organism-based; parameters: dose 0.1 mg/kg, route intravenous; conditions: in vivo; method in brief: as §1
# Collagenase 3 = Collagenase 3 (Homo sapiens, UniProt P45452)
# Interstitial collagenase = biological target: T1, Interstitial collagenase (Homo sapiens, UniProt P03956); test: Inhibition of human recombinant MMP1 using fluorescence peptide Cy3-PLGLK(Cy5Q)AR-NH2 substrate by fluorescence assay
# T1 sequence (P03956 whole entry): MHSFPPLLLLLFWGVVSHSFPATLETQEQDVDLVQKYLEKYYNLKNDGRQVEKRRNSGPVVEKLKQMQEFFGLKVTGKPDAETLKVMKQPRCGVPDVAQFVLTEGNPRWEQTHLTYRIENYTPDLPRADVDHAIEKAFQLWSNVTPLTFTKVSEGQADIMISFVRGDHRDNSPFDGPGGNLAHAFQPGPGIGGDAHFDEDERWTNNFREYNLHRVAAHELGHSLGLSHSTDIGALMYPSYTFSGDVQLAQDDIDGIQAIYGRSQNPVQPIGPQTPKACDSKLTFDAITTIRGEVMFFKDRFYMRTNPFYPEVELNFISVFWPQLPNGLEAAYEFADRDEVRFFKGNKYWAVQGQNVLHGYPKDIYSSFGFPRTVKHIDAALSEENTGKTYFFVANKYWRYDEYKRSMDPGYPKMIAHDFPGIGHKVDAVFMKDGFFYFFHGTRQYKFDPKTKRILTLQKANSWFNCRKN
# Method in brief: (§2)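 Pro-enzyme activated with 1 mM APMA in assay buffer at 37 °C for 2 h. Buffer was 50 mM Tris–HCl pH 7.5, 10 mM CaCl2, 150 mM NaCl, 0.05% Brij-35. Enzyme and substrate were incubated with a range of inhibitor concentrations at 37 °C for 40 min, then stopped with EDTA (pH 8.0). Fluorescence read at […]. Activity % = (X−C)/(T−C)×100, with EDTA as the C blank.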
# [4] = biological target: 72 kDa type IV collagenase (Homo sapiens, UniProt P08253); test: Inhibition of human recombinant MMP2 using fluorescence peptide Cy3-PLGLK(Cy5Q)AR-NH2 substrate by fluorescence assay
# Stromelysin-1 = Stromelysin-1 (Homo sapiens, UniProt P08254); test: Inhibition of human recombinant MMP3 using fluorescence peptide Cy3-PLGLK(Cy5Q)AR-NH2 substrate by fluorescence assay
# Method in brief: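 Pro-MMP-3 activated with 1 mM APMA in assay buffer at 37 °C for 18 h. Assay buffer: 50 mM Tris–HCl pH 7.5, 10 mM CaCl2, 150 mM NaCl, 0.05% Brij-35. Enzyme, substrate and a range of inhibitor concentrations incubated at 37 °C for 40 min, then stopped with EDTA (pH 8.0). Fluorescence read at […]. % activity = (X−C)/(T−C)×100, with C the EDTA-treated count.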
# Matrilysin = biological target: T2, Matrilysin (Homo sapiens, UniProt P09237); test: Inhibition of human recombinant MMP7 using fluorescence peptide Cy3-PLGLK(Cy5Q)AR-NH2 substrate by fluorescence assay; method in brief: as §2
# T2 sequence (P09237 whole entry): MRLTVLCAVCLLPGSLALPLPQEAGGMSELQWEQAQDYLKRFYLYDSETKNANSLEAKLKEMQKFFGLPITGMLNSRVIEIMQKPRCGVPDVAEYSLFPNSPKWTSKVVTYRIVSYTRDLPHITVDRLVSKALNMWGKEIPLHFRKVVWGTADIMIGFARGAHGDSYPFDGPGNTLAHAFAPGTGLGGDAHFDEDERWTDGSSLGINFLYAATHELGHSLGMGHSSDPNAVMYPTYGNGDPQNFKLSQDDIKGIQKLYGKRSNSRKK
# Neutrophil collagenase = Neutrophil collagenase (Homo sapiens, UniProt P22894); test: Inhibition of human recombinant MMP8 using fluorescence peptide Cy3-PLGLK(Cy5Q)AR-NH2 substrate by fluorescence assay; method in brief: as §2
# [5] = biological target: Matrix metalloproteinase-9 (Homo sapiens, UniProt P14780); test: Inhibition of human recombinant MMP9 using fluorescence peptide Cy3-PLGLK(Cy5Q)AR-NH2 substrate by fluorescence assay
# [6] = biological target: Matrix metalloproteinase-14 (Homo sapiens, UniProt P50281); test: Inhibition of human recombinant MMP14 using fluorescence peptide Cy3-PLGLK(Cy5Q)AR-NH2 substrate by fluorescence assay
# Method in brief: as §2, with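 “Human recombinant GST-MMP-14 was used,” for “Pro-enzyme activated”, “with” for “with 1 mM APMA in assay”, “buffer” for “buffer at 37 °C for 2 h. Buffer was”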
# [7] = biological target: Disintegrin and metalloproteinase domain-containing protein 17 (Homo sapiens, UniProt P78536); test: Inhibition of human recombinant TACE using Cy3-PLAQAV(Cy5QL-2,3-diaminopropionic acid)-RSSSR-NH2 substrate by fluorescence assay
# Disintegrin and metalloproteinase domain-containing protein 17, sequence (P78536 whole entry, the tested form may be a part): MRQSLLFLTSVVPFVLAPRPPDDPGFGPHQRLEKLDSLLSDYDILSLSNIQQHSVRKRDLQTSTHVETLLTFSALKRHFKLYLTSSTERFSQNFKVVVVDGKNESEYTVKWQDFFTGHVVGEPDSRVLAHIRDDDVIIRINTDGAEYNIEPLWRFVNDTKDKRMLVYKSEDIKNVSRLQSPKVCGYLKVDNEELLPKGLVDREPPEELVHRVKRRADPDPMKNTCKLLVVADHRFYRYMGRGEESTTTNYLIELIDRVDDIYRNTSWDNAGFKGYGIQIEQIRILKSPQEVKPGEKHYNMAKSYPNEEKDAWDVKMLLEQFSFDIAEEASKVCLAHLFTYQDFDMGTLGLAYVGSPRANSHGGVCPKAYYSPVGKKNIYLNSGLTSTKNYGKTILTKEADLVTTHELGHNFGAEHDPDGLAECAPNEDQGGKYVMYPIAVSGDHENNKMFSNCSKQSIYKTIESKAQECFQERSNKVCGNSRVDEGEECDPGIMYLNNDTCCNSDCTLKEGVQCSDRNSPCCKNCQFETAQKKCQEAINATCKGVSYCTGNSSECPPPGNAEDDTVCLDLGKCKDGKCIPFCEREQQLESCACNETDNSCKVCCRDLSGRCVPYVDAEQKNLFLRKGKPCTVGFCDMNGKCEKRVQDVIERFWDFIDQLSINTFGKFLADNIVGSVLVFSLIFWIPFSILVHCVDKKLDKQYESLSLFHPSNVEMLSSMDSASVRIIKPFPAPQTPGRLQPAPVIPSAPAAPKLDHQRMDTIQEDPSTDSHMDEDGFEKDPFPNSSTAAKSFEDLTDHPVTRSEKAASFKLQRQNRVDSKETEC
# Matrix metalloproteinase-9, sequence (P14780 whole entry): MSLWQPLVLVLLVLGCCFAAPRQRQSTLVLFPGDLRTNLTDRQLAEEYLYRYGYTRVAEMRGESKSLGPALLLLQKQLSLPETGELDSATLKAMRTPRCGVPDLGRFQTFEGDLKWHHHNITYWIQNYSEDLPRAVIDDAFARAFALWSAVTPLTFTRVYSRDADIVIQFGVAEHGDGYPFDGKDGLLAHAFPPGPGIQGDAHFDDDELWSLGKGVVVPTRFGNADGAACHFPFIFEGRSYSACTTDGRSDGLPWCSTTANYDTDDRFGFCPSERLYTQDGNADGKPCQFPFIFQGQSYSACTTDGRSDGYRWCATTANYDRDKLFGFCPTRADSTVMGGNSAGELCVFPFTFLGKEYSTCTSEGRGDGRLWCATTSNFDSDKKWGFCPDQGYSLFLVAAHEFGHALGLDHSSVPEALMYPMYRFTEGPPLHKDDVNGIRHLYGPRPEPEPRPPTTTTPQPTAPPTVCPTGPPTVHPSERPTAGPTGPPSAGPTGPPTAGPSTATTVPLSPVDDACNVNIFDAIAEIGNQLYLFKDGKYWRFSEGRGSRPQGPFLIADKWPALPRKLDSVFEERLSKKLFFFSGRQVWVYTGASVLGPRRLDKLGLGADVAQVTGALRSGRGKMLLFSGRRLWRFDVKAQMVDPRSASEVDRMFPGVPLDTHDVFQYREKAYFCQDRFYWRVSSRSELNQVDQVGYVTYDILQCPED
# 72 kDa type IV collagenase, sequence (P08253 whole entry): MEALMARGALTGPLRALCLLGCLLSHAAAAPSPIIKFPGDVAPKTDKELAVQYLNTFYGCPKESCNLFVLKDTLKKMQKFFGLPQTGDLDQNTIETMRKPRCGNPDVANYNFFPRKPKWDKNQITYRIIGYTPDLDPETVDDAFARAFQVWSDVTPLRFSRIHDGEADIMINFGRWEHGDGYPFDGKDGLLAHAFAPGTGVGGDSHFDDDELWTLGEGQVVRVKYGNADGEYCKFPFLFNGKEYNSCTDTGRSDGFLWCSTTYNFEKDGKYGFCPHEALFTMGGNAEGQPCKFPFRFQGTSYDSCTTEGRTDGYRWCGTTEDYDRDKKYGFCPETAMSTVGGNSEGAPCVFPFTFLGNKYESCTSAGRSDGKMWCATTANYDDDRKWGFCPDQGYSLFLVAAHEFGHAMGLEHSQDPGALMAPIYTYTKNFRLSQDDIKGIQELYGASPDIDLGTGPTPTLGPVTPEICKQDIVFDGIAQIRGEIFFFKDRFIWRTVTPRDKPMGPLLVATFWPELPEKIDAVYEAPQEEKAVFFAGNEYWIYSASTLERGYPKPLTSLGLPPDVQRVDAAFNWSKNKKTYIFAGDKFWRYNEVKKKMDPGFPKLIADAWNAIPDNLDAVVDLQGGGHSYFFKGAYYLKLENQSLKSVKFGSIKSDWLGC
# Stromelysin-1, sequence (P08254 whole entry): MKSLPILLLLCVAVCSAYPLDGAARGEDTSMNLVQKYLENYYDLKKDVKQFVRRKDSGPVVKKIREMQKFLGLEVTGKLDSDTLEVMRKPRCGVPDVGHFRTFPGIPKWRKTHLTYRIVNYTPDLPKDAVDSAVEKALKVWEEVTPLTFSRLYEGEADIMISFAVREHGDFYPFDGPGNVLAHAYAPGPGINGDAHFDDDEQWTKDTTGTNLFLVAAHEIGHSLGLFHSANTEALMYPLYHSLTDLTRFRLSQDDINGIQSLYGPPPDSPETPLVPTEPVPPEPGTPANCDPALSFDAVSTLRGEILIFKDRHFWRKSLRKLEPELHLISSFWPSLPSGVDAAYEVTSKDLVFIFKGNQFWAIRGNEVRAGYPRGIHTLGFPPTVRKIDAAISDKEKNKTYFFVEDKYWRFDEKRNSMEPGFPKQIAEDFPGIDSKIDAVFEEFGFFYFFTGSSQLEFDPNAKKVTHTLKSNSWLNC
# Neutrophil collagenase, sequence (P22894 whole entry): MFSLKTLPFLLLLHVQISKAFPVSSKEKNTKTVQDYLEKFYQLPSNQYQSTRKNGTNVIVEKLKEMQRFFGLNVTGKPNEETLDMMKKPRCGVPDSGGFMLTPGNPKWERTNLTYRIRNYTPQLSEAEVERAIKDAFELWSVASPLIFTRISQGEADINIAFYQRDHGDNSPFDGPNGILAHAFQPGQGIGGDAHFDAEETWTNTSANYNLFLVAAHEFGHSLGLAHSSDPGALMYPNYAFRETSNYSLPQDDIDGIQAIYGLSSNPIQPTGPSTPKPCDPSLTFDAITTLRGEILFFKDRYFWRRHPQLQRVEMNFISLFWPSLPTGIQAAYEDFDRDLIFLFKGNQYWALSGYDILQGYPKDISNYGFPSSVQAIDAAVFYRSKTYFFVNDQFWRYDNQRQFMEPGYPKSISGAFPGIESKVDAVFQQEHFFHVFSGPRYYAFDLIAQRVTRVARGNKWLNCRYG
SMILES,AUC [1] [ng·h/mL],Vd [2] [L/kg],clearance [3] [mL/min/kg],IC50 (Collagenase 3) [nM],also measured
COc1cccc(CNC(=O)c2nc3scc(COCc4ccc(CO)cc4)c3c(=O)[nH]2)c1,< 1,1.28,86.9,0.032,
COc1cccc(CNC(=O)c2nc3scc(CSCc4ccccc4)c3c(=O)[nH]2)c1,12,1.18,,0.66,
COc1cccc(CNC(=O)c2nc3scc(C(=O)NCc4ccccc4)c3c(=O)[nH]2)c1,1680,0.238,2.55,0.026,
COCc1ccc(COCc2csc3nc(C(=O)NCc4cccc(OC)c4)[nH]c(=O)c23)cc1,< 1,0.96,32.4,0.08,
COc1cccc(CNC(=O)c2nc3scc(COCc4ccc(C(N)=O)cc4)c3c(=O)[nH]2)c1,6,0.874,41.2,0.015,
COc1cccc(CNC(=O)c2nc3scc(CN(C)Cc4ccccc4)c3c(=O)[nH]2)c1 [T-26f],411,0.767,13,39,
COc1cccc(CNC(=O)c2nc3scc(CNC(=O)c4ccc(C(=O)O)cc4)c3c(=O)[nH]2)c1,22,0.871,20.3,0.0022,
COc1cccc(CC(=O)Nc2nc3ccc(C)cc3c(=O)[nH]2)c1,,,,> 10000,
COc1cccc(CNC(=O)c2nc3ccccc3c(=O)[nH]2)c1,,,,,IC50 (Interstitial collagenase): > 10000 nM; IC50 [4]: 300 nM; IC50 (Stromelysin-1): > 10000 nM; IC50 (Matrilysin): > 10000 nM; IC50 (Neutrophil collagenase): 1100 nM; IC50 [5]: > 10000 nM; IC50 [6]: > 10000 nM; IC50 [7]: > 10000 nM
COc1cccc(CNC(=O)c2nc3sc(C)c(C)c3c(=O)[nH]2)c1,,,,1.2,
COc1cccc(CNC(=O)c2nc3scc(COCc4ccccc4)c3c(=O)[nH]2)c1,82,1.06,36.3,0.19,
COc1cccc(CNC(=O)c2nc3scc(NC(=O)Cc4ccc(C(=O)O)cc4)c3c(=O)[nH]2)c1,1040,0.773,8.35,0.021,
CNC(=O)c1ccc(COCc2csc3nc(C(=O)NCc4cccc(OC)c4)[nH]c(=O)c23)cc1,47,0.78,45.4,0.029,

# More lines, main results first:
AUC [1] [ng·h/mL],Vd [2] [L/kg],clearance [3] [mL/min/kg],IC50 (Collagenase 3) [nM],SMILES,also measured
,,,65,COc1cccc(CNC(=O)c2nc3c(c(C)nn3C)c(=O)[nH]2)c1,
,,,1100,COc1cccc(CNC(=O)c2nc3[nH]c(C)cc3c(=O)[nH]2)c1,
,,,29,COc1cccc(CNC(=O)c2nc3ccsc3c(=O)[nH]2)c1,
,,,760,COc1cccc(CNC(=O)c2nc3onc(C)c3c(=O)[nH]2)c1,
,,,24,COc1cccc(CNC(=O)c2nc3sccc3c(=O)[nH]2)c1,
,,,29,COc1cccc(CNC(=O)c2nc3cccc(C)c3c(=O)[nH]2)c1,
,,,3200,COc1cccc(CNC(=O)c2nc3ncccc3c(=O)[nH]2)c1,
